Values after ≈ are worked out from the molar mass of the structure shown.
Each compound was assayed on Bacillus subtilis (assay: Antibacterial activity against Bacillus subtilis after 24 hrs by MTT method).
Format: functional
Summary of the method: (§1)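 MIC by broth microdilution in MH medium, with MTT colorimetric read-out. Compounds come from a 50 mg/mL DMSO stock and are serially diluted in the plates. Inoculum is about 10⁵ cfu/mL, incubated at 37 °C for 24 h. The MIC is first read visually. MTT at 2 mg/mL in PBS (0.01 mol/L, pH 7.4) is then added, with a further 4–5 h at room temperature.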

Row | MIC | Compound
1 | 3.12 µg/mL (≈ 7.35 µM) | O=c1cc(-c2ccc3c(c2)OCCO3)oc2cc(OCCN3CCOCC3)cc(O)c12
2 | 1.56 µg/mL (≈ 3.33 µM) | O=c1cc(-c2ccc3c(c2)OCCO3)oc2cc(OCCNCCN3CCOCC3)cc(O)c12
3 | 1.56 µg/mL (≈ 3.24 µM) | O=c1cc(-c2ccc3c(c2)OCCO3)oc2cc(OCCNCCCN3CCOCC3)cc(O)c12
4 | 6.25 µg/mL (≈ 15.3 µM) | O=c1cc(-c2ccc3c(c2)OCCO3)oc2cc(OCCN3CCCC3)cc(O)c12
5 | 12.5 µg/mL (≈ 40 µM) | O=c1cc(-c2ccc3c(c2)OCCO3)oc2cc(O)cc(O)c12
6 | 1.56 µg/mL (≈ 3.37 µM) | O=c1cc(-c2ccc3c(c2)OCCO3)oc2cc(OCCNCc3ccc(F)cc3)cc(O)c12
7 | 6.25 µg/mL (≈ 14.8 µM) | O=c1cc(-c2ccc3c(c2)OCCO3)oc2cc(OCCNC3CCCC3)cc(O)c12
8 | 12.5 µg/mL (≈ 31.5 µM) | CCCNCCOc1cc(O)c2c(=O)cc(-c3ccc4c(c3)OCCO4)oc2c1
9 | 0.39 µg/mL (≈ 0.807 µM) | NC[C@H]1O[C@H](O[C@H]2[C@H](O)[C@@H](O[C@H]3O[C@H](CO)[C@@H](O)[C@H](N)[C@H]3O)[C@H](N)C[C@@H]2N)[C@H](N)[C@@H](O)[C@@H]1O [BEKANAMYCIN]
10 | 1.56 µg/mL (≈ 4.67 µM) | CC1(C)S[C@@H]2[C@H](NC(=O)Cc3ccccc3)C(=O)N2[C@H]1C(=O)O [PENICILLIN G]

Row | Compound | MIC
11 | O=c1cc(-c2ccc(O)c(O)c2)oc2cc(O)cc(O)c12 [LUTEOLIN] | 25 µg/mL (≈ 87.3 µM)

Each compound was assayed on Escherichia coli (assay: Antibacterial activity against Escherichia coli after 24 hrs by MTT method).
Format: functional
Summary of the method: as §1

Row | MIC | Compound
12 | 12.5 µg/mL (≈ 29.4 µM) | O=c1cc(-c2ccc3c(c2)OCCO3)oc2cc(OCCN3CCOCC3)cc(O)c12
13 | 12.5 µg/mL (≈ 26.7 µM) | O=c1cc(-c2ccc3c(c2)OCCO3)oc2cc(OCCNCCN3CCOCC3)cc(O)c12
14 | 6.25 µg/mL (≈ 13 µM) | O=c1cc(-c2ccc3c(c2)OCCO3)oc2cc(OCCNCCCN3CCOCC3)cc(O)c12
15 | 12.5 µg/mL (≈ 30.5 µM) | O=c1cc(-c2ccc3c(c2)OCCO3)oc2cc(OCCN3CCCC3)cc(O)c12
16 | 50 µg/mL (≈ 160 µM) | O=c1cc(-c2ccc3c(c2)OCCO3)oc2cc(O)cc(O)c12
17 | 12.5 µg/mL (≈ 27 µM) | O=c1cc(-c2ccc3c(c2)OCCO3)oc2cc(OCCNCc3ccc(F)cc3)cc(O)c12
18 | 25 µg/mL (≈ 59 µM) | O=c1cc(-c2ccc3c(c2)OCCO3)oc2cc(OCCNC3CCCC3)cc(O)c12
19 | 25 µg/mL (≈ 62.9 µM) | CCCNCCOc1cc(O)c2c(=O)cc(-c3ccc4c(c3)OCCO4)oc2c1
20 | 3.12 µg/mL (≈ 6.46 µM) | NC[C@H]1O[C@H](O[C@H]2[C@H](O)[C@@H](O[C@H]3O[C@H](CO)[C@@H](O)[C@H](N)[C@H]3O)[C@H](N)C[C@@H]2N)[C@H](N)[C@@H](O)[C@@H]1O [BEKANAMYCIN]
21 | 6.25 µg/mL (≈ 18.7 µM) | CC1(C)S[C@@H]2[C@H](NC(=O)Cc3ccccc3)C(=O)N2[C@H]1C(=O)O [PENICILLIN G]

Row | Compound | MIC
22 | O=c1cc(-c2ccc(O)c(O)c2)oc2cc(O)cc(O)c12 [LUTEOLIN] | 50 µg/mL (≈ 175 µM)

The compounds below were run on Staphylococcus aureus (assay: Antibacterial activity against Staphylococcus aureus after 24 hrs by MTT method).
Format: functional
Summary of the method: as §1

Row | MIC | Compound
23 | 6.25 µg/mL (≈ 14.7 µM) | O=c1cc(-c2ccc3c(c2)OCCO3)oc2cc(OCCN3CCOCC3)cc(O)c12
24 | 6.25 µg/mL (≈ 13.3 µM) | O=c1cc(-c2ccc3c(c2)OCCO3)oc2cc(OCCNCCN3CCOCC3)cc(O)c12
25 | 3.12 µg/mL (≈ 6.48 µM) | O=c1cc(-c2ccc3c(c2)OCCO3)oc2cc(OCCNCCCN3CCOCC3)cc(O)c12
26 | 12.5 µg/mL (≈ 30.5 µM) | O=c1cc(-c2ccc3c(c2)OCCO3)oc2cc(OCCN3CCCC3)cc(O)c12
27 | 25 µg/mL (≈ 80.1 µM) | O=c1cc(-c2ccc3c(c2)OCCO3)oc2cc(O)cc(O)c12
28 | 3.12 µg/mL (≈ 6.74 µM) | O=c1cc(-c2ccc3c(c2)OCCO3)oc2cc(OCCNCc3ccc(F)cc3)cc(O)c12
29 | 12.5 µg/mL (≈ 29.5 µM) | O=c1cc(-c2ccc3c(c2)OCCO3)oc2cc(OCCNC3CCCC3)cc(O)c12
30 | 25 µg/mL (≈ 62.9 µM) | CCCNCCOc1cc(O)c2c(=O)cc(-c3ccc4c(c3)OCCO4)oc2c1
31 | 1.56 µg/mL (≈ 3.23 µM) | NC[C@H]1O[C@H](O[C@H]2[C@H](O)[C@@H](O[C@H]3O[C@H](CO)[C@@H](O)[C@H](N)[C@H]3O)[C@H](N)C[C@@H]2N)[C@H](N)[C@@H](O)[C@@H]1O [BEKANAMYCIN]
32 | 1.56 µg/mL (≈ 4.67 µM) | CC1(C)S[C@@H]2[C@H](NC(=O)Cc3ccccc3)C(=O)N2[C@H]1C(=O)O [PENICILLIN G]

Row | Compound | MIC
33 | O=c1cc(-c2ccc(O)c(O)c2)oc2cc(O)cc(O)c12 [LUTEOLIN] | 50 µg/mL (≈ 175 µM)

What follows are compounds tested on Pseudomonas fluorescens (assay: Antibacterial activity against Pseudomonas fluorescens after 24 hrs by MTT method).
Format: functional
Summary of the method: as §1

Row | MIC | Compound
34 | 6.25 µg/mL (≈ 14.7 µM) | O=c1cc(-c2ccc3c(c2)OCCO3)oc2cc(OCCN3CCOCC3)cc(O)c12
35 | 3.12 µg/mL (≈ 6.67 µM) | O=c1cc(-c2ccc3c(c2)OCCO3)oc2cc(OCCNCCN3CCOCC3)cc(O)c12
36 | 3.12 µg/mL (≈ 6.48 µM) | O=c1cc(-c2ccc3c(c2)OCCO3)oc2cc(OCCNCCCN3CCOCC3)cc(O)c12
37 | 12.5 µg/mL (≈ 30.5 µM) | O=c1cc(-c2ccc3c(c2)OCCO3)oc2cc(OCCN3CCCC3)cc(O)c12
38 | 12.5 µg/mL (≈ 40 µM) | O=c1cc(-c2ccc3c(c2)OCCO3)oc2cc(O)cc(O)c12
39 | 6.25 µg/mL (≈ 13.5 µM) | O=c1cc(-c2ccc3c(c2)OCCO3)oc2cc(OCCNCc3ccc(F)cc3)cc(O)c12
40 | 12.5 µg/mL (≈ 29.5 µM) | O=c1cc(-c2ccc3c(c2)OCCO3)oc2cc(OCCNC3CCCC3)cc(O)c12
41 | 12.5 µg/mL (≈ 31.5 µM) | CCCNCCOc1cc(O)c2c(=O)cc(-c3ccc4c(c3)OCCO4)oc2c1
42 | 3.12 µg/mL (≈ 6.46 µM) | NC[C@H]1O[C@H](O[C@H]2[C@H](O)[C@@H](O[C@H]3O[C@H](CO)[C@@H](O)[C@H](N)[C@H]3O)[C@H](N)C[C@@H]2N)[C@H](N)[C@@H](O)[C@@H]1O [BEKANAMYCIN]
43 | 6.25 µg/mL (≈ 18.7 µM) | CC1(C)S[C@@H]2[C@H](NC(=O)Cc3ccccc3)C(=O)N2[C@H]1C(=O)O [PENICILLIN G]

Row | Compound | MIC
44 | O=c1cc(-c2ccc(O)c(O)c2)oc2cc(O)cc(O)c12 [LUTEOLIN] | 25 µg/mL (≈ 87.3 µM)

— ChEMBL document CHEMBL1153843, “Synthesis and biological evaluation of novel luteolin derivatives as antibacterial agents” (2009)
